FID counter: counter-screen for HCV NS3 helicase inhibitors: DNA intercalator displacement; inhibition, % at 7.9 µM; DNA fluorescent intercalator displacement, fluorescence; hit rate 0.17% among 290,000; in the data active = inhibition above about 37%;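 note: 0% = vehicle and 100% = reference compound; higher means more ethidium bromide displaced from hairpin DNA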
VIM-2 inh: inhibitors of Pseudomonas aeruginosa VIM-2 metallo-beta-lactamase | purified VIM-2, nitrocefin hydrolysis, epi-absorbance fluorescence | inhibition, % at 5.6 µM | hit rate 0.89% among 290,000 | AID 1527;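 active = inhibition above the mean of all tested compounds plus 3 SD, cutoff set per screening run, cut at about 7.5% in these data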;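 note: red hydrolysis product quenches plate fluorescence so inhibitors raise well fluorescence; 0% = enzyme with DMSO and 100% = DMSO without enzyme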
RAD54 inh: blocks human RAD54 Holliday junction branch migration. Q92698. hit rate 0.14% among 360,000. inhibition, % at 10.4 µM. FAM/BHQ fluorescence;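 active = mean normalized replicate activity at least 40 and at least half of replicates scoring 40 or more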;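 note: 0% = median of neutral control wells and 100% = median of positive control wells; inhibitors cause a drop in the FAM fluorescence signal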
Target sequence (Q92698 whole entry, looked up): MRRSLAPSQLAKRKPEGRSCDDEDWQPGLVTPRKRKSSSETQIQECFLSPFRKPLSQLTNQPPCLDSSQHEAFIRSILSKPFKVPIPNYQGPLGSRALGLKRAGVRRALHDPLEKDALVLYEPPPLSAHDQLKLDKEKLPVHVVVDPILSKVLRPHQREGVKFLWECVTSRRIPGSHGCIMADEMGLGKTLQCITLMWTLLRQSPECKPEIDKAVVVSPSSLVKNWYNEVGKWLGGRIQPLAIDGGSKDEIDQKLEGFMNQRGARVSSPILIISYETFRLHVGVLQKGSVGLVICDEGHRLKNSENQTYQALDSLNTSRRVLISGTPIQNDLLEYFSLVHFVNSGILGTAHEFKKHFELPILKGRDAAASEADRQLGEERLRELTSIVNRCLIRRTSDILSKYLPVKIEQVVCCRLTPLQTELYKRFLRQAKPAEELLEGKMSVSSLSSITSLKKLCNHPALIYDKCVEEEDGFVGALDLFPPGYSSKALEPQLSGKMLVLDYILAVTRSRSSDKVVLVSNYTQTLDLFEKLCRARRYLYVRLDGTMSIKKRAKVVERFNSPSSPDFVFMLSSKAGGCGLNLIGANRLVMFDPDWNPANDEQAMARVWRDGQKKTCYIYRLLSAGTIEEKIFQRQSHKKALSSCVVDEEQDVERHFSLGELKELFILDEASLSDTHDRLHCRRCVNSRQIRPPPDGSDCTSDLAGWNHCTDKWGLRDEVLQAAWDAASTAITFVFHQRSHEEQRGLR
PvdQ inh: P. aeruginosa PvdQ acylase inhibition | inhibition, % at 10 µM | hit rate 0.063% among 340,000 | purified PvdQ acylase, fluorescence plate reader | AID 488965; in the data active = inhibition above about 30%, passing the limit was not always enough;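 note: 0% = vehicle neutral wells and 100% = reference inhibitor wells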
IMP-1 inh-1: blocks Pseudomonas aeruginosa IMP-1 metallo-beta-lactamase | purified IMP-1, nitrocefin hydrolysis, epi-absorbance fluorescence | inhibition, % at 5.6 µM | hit rate 0.45% among 290,000 | AID 1556;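 active = inhibition above the mean plus 3 SD of all compounds in the same screening run, cut at about 4.5% in these data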;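 note: 0% = IMP-1 with DMSO and 100% = DMSO wells lacking enzyme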
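System: Purified recombinant IMP-1 metallo-beta-lactamase enzyme | Measured by: Fluorescence quenching readout, ex 480/em 530 nm | Replication: Singlicate | Incubation: 15 min preincubation plus 25 min reaction at 25 °C | Evaluation: Percent inhibition from optical density relative to buffer-blank wells | Benchmarks: DMSO with and without IMP-1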
IMP-1 inh-2: selectivity counter-screen for VIM-2 inhibitors: IMP-1 metallo-beta-lactamase inhibitors. shares compounds with VIM-2 inh. purified IMP-1, nitrocefin hydrolysis, epi-absorbance fluorescence. inhibition, % at 5.6 µM. 1,300 tested, under 10 active; call rule not given here;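 note: 0% = enzyme with vehicle and 100% = vehicle without enzyme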
VIM-2 FRET ctr: counter-screen for VIM-2 inhibitors: epi-absorbance artifacts via FRET | purified VIM-2, CCF2 FRET substrate hydrolysis | AID 1857 | hit rate 23% among 1,300 | shares compounds with VIM-2 inh | inhibition, % at 5.6 µM;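 active = inhibition above the mean of all tested compounds plus 3 SD, cut at about 19% in these data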;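 note: 0% = VIM-2 plus DMSO and 100% = no enzyme wells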
TEM-1 inh: blocks E. coli TEM-1 beta-lactamase in VIM-2 selectivity screen. shares compounds with VIM-2 inh. Purified TEM-1, nitrocefin hydrolysis, epi-absorbance fluorescence. inhibition, % at 5.6 µM. hit rate 3% among 1,300. AID 1866;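 active = inhibition above that campaign's mean inhibition plus 3 SD, cut at about 0.46% in these data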;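 note: 0% = TEM-1 with DMSO and 100% = TEM-1 with 100 µM potassium clavulanate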
VIM-2 inh conf: confirmation of P. aeruginosa VIM-2 metallo-beta-lactamase inhibitors | shares compounds with VIM-2 inh | inhibition, % at 5.6 µM | hit rate 96% among 1,300 | purified VIM-2, nitrocefin hydrolysis, epi-absorbance;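 active = inhibition of the VIM-2 beta-lactamase enzyme above about 11% from the earlier first-round screen, limit read from the data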;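 note: 0% = VIM-2 with DMSO and 100% = buffer wells without enzyme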
Starred values were filed as active, the others as inactive. The list is not random: actives were taken first. Their share in the collection is about 1%.

Results for COc1ccc(CN(C(=O)Cc2c[nH]c3ccccc23)C(C(=O)NC2CCCCC2)c2ccc(C)o2)cc1 (stereo not given) ?
FID counter: 89*; VIM-2 inh: -2; RAD54 inh: 12; PvdQ inh: 4; IMP-1 inh-1: 49*

What do the screens show for `Cc1ccc(-c2n[nH]c(=O)c3ccccc23)cc1S(=O)(=O)NCCN1CCOCC1`?
FID counter: 9; VIM-2 inh: 8; RAD54 inh: -5; PvdQ inh: -16; IMP-1 inh-1: -2

How did CCCN1CCN(C(=O)C(C)n2nc(C)c3sc4ccccc4c3c2=O)CC1 (stereo not given) do in these assays?
FID counter: 1; VIM-2 inh: 29*; RAD54 inh: -3; PvdQ inh: -17; IMP-1 inh-1: -3; IMP-1 inh-2: -2; VIM-2 FRET ctr: -4; TEM-1 inh: -5; VIM-2 inh conf: 36*

What do the screens show for `Cc1cc(C)c(Nc2cc(S(=O)(=O)O)c(N)c3c2C(=O)c2ccccc2C3=O)c(C)c1`?
FID counter: 44*; VIM-2 inh: 1; PvdQ inh: 13; IMP-1 inh-1: -4

How did COc1cccc(NC(=O)C[C@H]2CC[C@@H]3[C@H](COc4ccc(NS(=O)(=O)c5cccc(F)c5)cc4C(=O)N3C)O2)c1 do in these assays?
RAD54 inh: -3

Results for CCOc1ccc(C(=O)Nc2ccc(N3CCN(C)CC3)cc2)cc1Br ?
FID counter: 25; VIM-2 inh: 24*; RAD54 inh: -3; PvdQ inh: -2; IMP-1 inh-1: -3; IMP-1 inh-2: -3; VIM-2 FRET ctr: -3; TEM-1 inh: -7; VIM-2 inh conf: 43*

What do the screens show for `CC(=O)NCc1nnc2c3ccccc3c(-c3ccccc3)nn12`?
FID counter: -9; VIM-2 inh: 22*; RAD54 inh: 0; PvdQ inh: 7; IMP-1 inh-1: -2; IMP-1 inh-2: -3; VIM-2 FRET ctr: -1; TEM-1 inh: -4; VIM-2 inh conf: 33*

How did CN(C)c1ccc2nc3ccc(=O)cc-3sc2c1 do in these assays?
RAD54 inh: -4

How did COc1ccc(OCC(=O)Nc2c(C(=O)N3CCN(C)CC3)oc3ccccc23)cc1 do in these assays?
FID counter: 8; VIM-2 inh: -1; RAD54 inh: -1; PvdQ inh: -8; IMP-1 inh-1: -1

What do the screens show for `COCC(=O)Nc1ccc2c(c1)C(=O)N(C)[C@H]1CC[C@H](CC(=O)Nc3ccccc3F)O[C@@H]1CO2`?
RAD54 inh: -8

Results for CCOc1ccc(N2CC(=O)SC2=S)cc1 ?
FID counter: -6; VIM-2 inh: -3; PvdQ inh: -3; IMP-1 inh-1: -3

Results for CCCN1C[C@@H](C)[C@@H](OC)CN(C)C(=O)c2cc(NC(=O)c3ccc(F)cc3)ccc2OC[C@@H]1C ?
RAD54 inh: 1

Results for COCCNc1nc2cc(-c3ccsc3)sc2c(=O)n1C ?
RAD54 inh: -13

How did COc1ccc2c(c1)c1ncn(CCN3CCNCC3)c(=O)c1n2C do in these assays?
FID counter: 10; VIM-2 inh: 14*; PvdQ inh: -5; IMP-1 inh-1: -1; IMP-1 inh-2: -1; VIM-2 FRET ctr: 0; TEM-1 inh: -8; VIM-2 inh conf: 31*

How did Nc1nc(NCCCN2CCOCC2)nc(Nc2ccccc2F)c1[N+](=O)[O-] do in these assays?
FID counter: 16; VIM-2 inh: 29*; PvdQ inh: -6; IMP-1 inh-1: -4; IMP-1 inh-2: -3; VIM-2 FRET ctr: 2; TEM-1 inh: -11; VIM-2 inh conf: 51*

What do the screens show for `CC(=C/c1ccccc1)/C=N/n1c(C)n[nH]c1=S`?
FID counter: -14; VIM-2 inh: 33*; RAD54 inh: -5; PvdQ inh: -11; IMP-1 inh-1: -2; IMP-1 inh-2: -2; VIM-2 FRET ctr: 61*; TEM-1 inh: -8; VIM-2 inh conf: 42*

What do the screens show for `COc1ccc(-c2nc(C#N)c(NCCCn3ccnc3)o2)cc1OC`?
FID counter: 0; VIM-2 inh: 17*; RAD54 inh: 20; PvdQ inh: -10; IMP-1 inh-1: 0; IMP-1 inh-2: -2; VIM-2 FRET ctr: -15; TEM-1 inh: -5; VIM-2 inh conf: 43*

How did O=C(COc1ccc2c3c(c(=O)oc2c1)CCC3)Nc1ccc(CN2CCOCC2)cc1 do in these assays?
FID counter: 15; VIM-2 inh: 18*; RAD54 inh: -11; PvdQ inh: -10; IMP-1 inh-1: -4; IMP-1 inh-2: -3; VIM-2 FRET ctr: 0; TEM-1 inh: -6; VIM-2 inh conf: 27*

What do the screens show for `O=C(NCCN1CCOCC1)C1CCN(c2ncnc3c2sc2cccc(F)c23)CC1`?
FID counter: 0; VIM-2 inh: 23*; RAD54 inh: -11; PvdQ inh: -8; IMP-1 inh-1: -1; IMP-1 inh-2: -2; VIM-2 FRET ctr: 3; TEM-1 inh: -7; VIM-2 inh conf: 37*

How did COc1cccc(C(=O)NCCS(=O)(=O)N2CCc3ccccc3C2)c1 do in these assays?
RAD54 inh: 0; PvdQ inh: -1

What do the screens show for `CCCn1c(C)cc(C(=O)CN2C(=O)c3ccccc3S2(=O)=O)c1C`?
RAD54 inh: 10

Results for CCN1CCN(CCNC(=O)c2cc(Cl)c(NC(=O)C3=C(C)OCCS3)cc2OC)CC1 ?
FID counter: 16; VIM-2 inh: 24*; RAD54 inh: -4; PvdQ inh: -9; IMP-1 inh-1: -3; IMP-1 inh-2: -2; VIM-2 FRET ctr: 4; TEM-1 inh: -10; VIM-2 inh conf: 33*

What do the screens show for `CCCC#Cc1ccc([C@@H]2[C@H]3CN(CC4CC4)CCCCN3[C@H]2CO)cc1`?
RAD54 inh: 1

Results for Cc1ccccc1C(=O)Nc1c(C(=O)N(CCN(C)C)Cc2ccco2)oc2ccccc12 ?
FID counter: 20; VIM-2 inh: 0; RAD54 inh: 2; PvdQ inh: 6; IMP-1 inh-1: -3
